Reference: ChEMBL document CHEMBL1126143, “Synthesis and antitumor activity of tropolone derivatives. 7. Bistropolones containing connecting methylene chains” (J Med Chem, 1992)
Calls of active or inactive are those of the source. The rule behind the calls is not given here.

Assays:
[1] = Inhibit growth of KB cells by 50%; format: functional, cell-based; details: Homo sapiens
FM3A [2] = assay: Inhibit growth of FM3A cells by 50%; format: functional, cell-based; details: Mus musculus
How it was run: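 FM3A cells were grown in ES medium with 2% heat-inactivated FBS at 37 °C under 5% CO2, seeded at about 5 × 10^4 cells/mL, and exposed to a range of drug concentrations. Cells were counted electronically after 48 h. IC50 is the concentration that reduces growth rate by 50% of control.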

P388 [3] = assay: Compound was tested in vivo for the antitumor activity against P388 leukemia cells in mice after intraperitoneal administration of 25 mg/kg dose; T/C= treated/control; format: functional, Mus musculus
P388 [4] = assay: Compound was tested in vivo for the antitumor activity against P388 in mice after intraperitoneal administration of 6.3 mg/kg dose; T/C= treated/control; format: functional, Mus musculus
P388 [5] = assay: Compound was tested in vivo for the antitumor activity against P388 in mice after intraperitoneal administration of 12.5 mg/kg dose; T/C= treated/control; format: functional, Mus musculus
FM3A [6] = assay: Ability to induce dNTP pool imbalance at 7.9 uM dose was tested; significant imbalance in the intracellular dNTP pool in FM3A cells; details: Mus musculus
FM3A [7] = assay: Ability to induce dNTP pool imbalance at 41 uM dose was tested; significant imbalance in the intracellular dNTP pool in FM3A cells; format: functional, cell-based; details: Mus musculus
P388 [8] = assay: Tested in vivo for the antitumor activity against P388 in mice after intraperitoneal administration of 200 mg/kg dose; T/C= treated/control; format: functional, Mus musculus
P388 [9] = assay: Tested in vivo for the antitumor activity against P388 leukemia cells in mice after intraperitoneal administration of 400 mg/kg dose; T/C= treated/control; format: functional, Mus musculus
P388 [10] = assay: Tested in vivo for the antitumor activity against P388 in mice after intraperitoneal administration of 100 mg/kg dose; T/C= treated/control; format: functional, Mus musculus
P388 [11] = assay: Compound was tested in vivo for the antitumor activity against P388 in mice after intraperitoneal administration of 20 mg/kg dose; T/C= treated/control; format: functional, Mus musculus
FM3A [12] = assay: Ability to induce dNTP pool imbalance at 3.5 uM dose was tested; significant imbalance in the intracellular dNTP pool in FM3A cells; details: Mus musculus
P388 [13] = assay: Compound was tested in vivo for the antitumor activity against P388 in mice after intraperitoneal administration of 10 mg/kg dose; T/C= treated/control; format: functional, Mus musculus
P388 [14] = assay: Compound was tested in vivo for the antitumor activity against P388 leukemia cells in mice after intraperitoneal administration of 40 mg/kg dose; T/C= treated/control; format: functional, Mus musculus
FM3A [15] = assay: Compound''s ability to induce dNTP pool imbalance at 6.1 uM dose was tested; significant imbalance in the intracellular dNTP pool in FM3A cells; format: functional, cell-based; details: Mus musculus
FM3A [16] = assay: Ability to induce dNTP pool imbalance at 9.0 uM dose was tested; significant imbalance in the intracellular dNTP pool in FM3A cells; details: Mus musculus
P388 [17] = assay: Compound was tested in vivo for the antitumor activity against P388 leukemia cells in mice after intraperitoneal administration of 5 mg/kg dose; T/C= treated/control; format: functional, Mus musculus
P388 [18] = assay: Compound was tested in vivo for the antitumor activity against P388 in mice after intraperitoneal administration of 0.6 mg/kg dose; T/C= treated/control; format: functional, Mus musculus
P388 [19] = assay: Compound was tested in vivo for the antitumor activity against P388 in mice after intraperitoneal administration of 2.5 mg/kg dose; T/C= treated/control; format: functional, Mus musculus
P388 [20] = assay: Compound was tested in vivo for the antitumor activity against P388 in mice after intraperitoneal administration of 400 mg/kg dose; T/C= treated/control; format: functional, Mus musculus
P388 [21] = details: Mus musculus
P388 [22] = assay: Compound was tested in vivo for the antitumor activity against P388 leukemia cells in mice after intraperitoneal administration of 12.5 mg/kg dose; T/C= treated/control
P388 [23] = assay: Compound was tested in vivo for the antitumor activity against P388 in mice after intraperitoneal administration of 3.1 mg/kg dose; T/C= treated/control; format: functional, Mus musculus
P388 [24] = assay: Compound was tested in vivo for the antitumor activity against P388 in mice after intraperitoneal administration of 50 mg/kg dose; T/C= treated/control; format: functional, Mus musculus
P388 [25] = assay: Compound was tested in vivo for the antitumor activity against P388 in mice after intraperitoneal administration of 25 mg/kg dose; T/C= treated/control; format: functional, Mus musculus
P388 [26] = assay: Compound was tested in vivo for the antitumor activity against P388 leukemia cells in mice after intraperitoneal administration of 100 mg/kg dose; T/C= treated/control; format: functional, Mus musculus
FM3A [27] = assay: Ability to induce dNTP pool imbalance at 15.0 uM dose was tested; significant imbalance in the intracellular dNTP pool in FM3A cells; details: Mus musculus
FM3A [28] = assay: Ability to induce dNTP pool imbalance at 7.3 uM dose was tested; significant imbalance in the intracellular dNTP pool in FM3A cells; details: Mus musculus
FM3A [29] = assay: Ability to induce dNTP pool imbalance at 16.4 uM dose was tested; significant imbalance in the intracellular dNTP pool in FM3A cells; details: Mus musculus

Compound | IC50 [1] [nM] | IC50 (FM3A [2]) [nM] | Imbalance (FM3A [7]) | T/C (P388 [8]) [%] | T/C (P388 [9]) [%] | T/C (P388 [10]) [%] | also measured
CC(C)c1ccc(Cc2ccc(C(C)C)cc(=O)c2O)c(O)c(=O)c1 | < 900 | 1000 | – | – | – | – | T/C (P388 [3]): 123%; T/C (P388 [4]): 137%; T/C (P388 [5]): 152%; Imbalance (FM3A [6]): significant imbalance in the intracellular dNTP pool in FM3A cells
CC(C)c1ccc(CCCCCCCCc2ccc(C(C)C)cc(=O)c2O)c(O)c(=O)c1 | 4300 | 900 | significant imbalance in the intracellular dNTP pool in FM3A cells | 110 | 110 | 107 | –
CC(C)c1ccc(SCCCSc2ccc(C(C)C)cc(=O)c2O)c(O)c(=O)c1 | 1600 | – | – | 131 | 169 | 93 | –
CC(C)c1ccc(COCc2ccc(C(C)C)cc(=O)c2O)c(O)c(=O)c1 | 6200 | 80 | – | – | – | – | T/C (P388 [11]): 186%; Imbalance (FM3A [12]): significant imbalance in the intracellular dNTP pool in FM3A cells; T/C (P388 [13]): 164%; T/C (P388 [14]): 156%
CCOC(c1ccc(OC)cc1)c1ccc(C(C)C)cc(=O)c1O (stereo not given) | 1600 | 1100 | – | 140 | 140 | – | Imbalance (FM3A [15]): significant imbalance in the intracellular dNTP pool in FM3A cells
COc1ccc(C(c2ccc(C(C)C)cc(=O)c2O)c2ccc(C(C)C)cc(=O)c2O)cc1 | 1100 | 400 | – | – | – | – | Imbalance (FM3A [16]): significant imbalance in the intracellular dNTP pool in FM3A cells; T/C (P388 [17]): 173%; T/C (P388 [18]): 127%; T/C (P388 [19]): 134%
CC(C)c1ccc(CCCCCCCCCCCCc2ccc(C(C)C)cc(=O)c2O)c(O)c(=O)c1 | 27300 | 1300 | significant imbalance in the intracellular dNTP pool in FM3A cells | 107 | – | 106 | T/C (P388 [20]): 105%
COc1ccc(C(c2oc(CO)cc(=O)c2O)c2oc(CO)cc(=O)c2O)cc1 | > 249000 | > 249000 | – | – | – | – | T/C (P388 [21]): inactive
COc1ccc(C(c2ccc(C(C)C)cc(OC)c2=O)c2ccc(C(C)C)cc(OC)c2=O)cc1 | 114000 | 14100 | – | – | – | – | T/C (P388 [21]): inactive
COc1ccc(C(c2ccc3cccnc3c2O)c2ccc3cccnc3c2O)cc1 | < 700 | 10 | significant imbalance in the intracellular dNTP pool in FM3A cells | – | – | – | T/C (P388 [4]): 128%; T/C (P388 [22]): 164%; T/C (P388 [23]): 111%
CC(C)C1=CC(=O)C(=O)/C(=C2/C=CC(C(C)C)=CC(O)=C2O)C=C1 | 9500 | 3700 | significant imbalance in the intracellular dNTP pool in FM3A cells | – | – | – | T/C (P388 [24]): 171%; T/C (P388 [25]): 152%; T/C (P388 [26]): 143%
CC(C)c1ccc(CCc2ccc(C(C)C)cc(=O)c2O)c(O)c(=O)c1 | 8000 | 1200 | – | – | – | – | T/C (P388 [25]): 150%; T/C (P388 [4]): 121%; Imbalance (FM3A [27]): significant imbalance in the intracellular dNTP pool in FM3A cells; T/C (P388 [26]): 165%
CC(C)c1ccc(CCCCCCc2ccc(C(C)C)cc(=O)c2O)c(O)c(=O)c1 | 1500 | 900 | – | 80 | 70 | 128 | T/C (P388 [24]): 137%; T/C (P388 [25]): 110%; Imbalance (FM3A [28]): significant imbalance in the intracellular dNTP pool in FM3A cells
CC(C)c1cccc(=O)c(O)c1 [HINOKITIOL] | 3500 | 1100 | significant imbalance in the intracellular dNTP pool in FM3A cells | – | – | – | T/C (P388 [9]; Mus musculus): inactive
CC(C)c1ccc(SCCSc2ccc(C(C)C)cc(=O)c2O)c(O)c(=O)c1 | 1600 | 4800 | – | 171 | 80 | 151 | Imbalance (FM3A [29]): significant imbalance in the intracellular dNTP pool in FM3A cells
Oc1cccc2cccnc12 [OXYQUINOLINE] | < 2100 | 2100 | significant imbalance in the intracellular dNTP pool in FM3A cells | – | – | 92 | –
